Results published in ChEMBL document CHEMBL1123677, “Structure-activity studies of 5-[[4-(4,5-dihydro-2-oxazolyl) phenoxy]alkyl]-3-methylisoxazoles: inhibitors of picornavirus uncoating” (J Med Chem, 1987).
Values after ≈ are worked out from the molar mass of the structure shown. Active and inactive are the calls of the source. The calls are words filed in the database; no cut-off is given here.

Columns and labels:
Human rhinovirus 1A = experiment: Tested for antirhinoviral activity against the rhinovirus serotype 1A; assay type: functional
Outline: (§1)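 Selected compounds were tested across a 15-serotype rhinovirus panel: the five secondary serotypes plus 10 more. An MIC was recorded for each serotype. MIC80, the concentration inhibiting 80% of serotypes tested, was also derived from this panel.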

rhinovirus A2 [1] = experiment: Antiviral activity determined by ability to inhibit the HRV-2( human rhinovirus type -2) virus by plaque reduction assay in vitro; assay type: functional; conditions: Rhinovirus A
Outline: (§2)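 Plaque reduction assay against human rhinovirus type 2 (HRV-2), following an earlier reported method. The value is the MIC, the minimum inhibitory concentration.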

rhinovirus A2 [2] = experiment: Tested for antirhinoviral activity against the rhinovirus serotype 2; assay type: functional, human rhinovirus type 2; conditions: Rhinovirus A; outline: as §1
rhinovirus A21 = experiment: Tested for antirhinoviral activity against the rhinovirus serotype 21; assay type: functional; conditions: Rhinovirus A; outline: as §1
rhinovirus B86 = experiment: Tested for antirhinoviral activity against the rhinovirus serotype 86; assay type: functional; conditions: Rhinovirus B; outline: as §1
[3] = system: human rhinovirus (15-serotype panel); experiment: Antirhinovirus activity was determined by the ability to inhibit the growth of 80% of a panel of 15 human rhinovirus serotypes
rhinovirus A89 = experiment: Tested for antirhinoviral activity against the rhinovirus serotype 89; assay type: functional, human rhinovirus type 89; conditions: Rhinovirus A; outline: as §1
rhinovirus A1B = experiment: Tested for antirhinoviral activity against the rhinovirus serotype 1B; assay type: functional, human rhinovirus type 1b; conditions: Rhinovirus A; outline: as §1
rhinovirus A22 = experiment: Tested for antirhinoviral activity against the rhinovirus serotype 22; assay type: functional; conditions: Rhinovirus A; outline: as §1
rhinovirus A15 = experiment: Tested for antirhinoviral activity against the rhinovirus serotype 15; assay type: functional; conditions: Rhinovirus A; outline: as §1
rhinovirus A67 = experiment: Tested for antirhinoviral activity against the rhinovirus serotype 67; assay type: functional; conditions: Rhinovirus A; outline: as §1
rhinovirus A25 = experiment: Tested for antirhinoviral activity against the rhinovirus serotype 25; assay type: functional; conditions: Rhinovirus A; outline: as §1
rhinovirus A41 = experiment: Tested for antirhinoviral activity against the rhinovirus serotype 41; assay type: functional; conditions: Rhinovirus A; outline: as §1
rhinovirus B14 = experiment: Tested for antirhinoviral activity against the rhinovirus serotype 14; assay type: functional, human rhinovirus type 14; conditions: Rhinovirus B; outline: as §1
rhinovirus A50 = experiment: Tested for antirhinoviral activity against the rhinovirus serotype 50; assay type: functional; conditions: Rhinovirus A; outline: as §1
[4] = Partition coefficient (logP); assay type: physicochemical; conditions: octanol/water
rhinovirus A30 = experiment: Tested for antirhinoviral activity against the rhinovirus serotype 30; assay type: functional; conditions: Rhinovirus A; outline: as §1
rhinovirus A2 [5] = experiment: Antirhinovirus activity was assessed and the maximum testable concentration that causes no apparent effects on the cell monolayers was determined against HRV-2 virus in vitro.; assay type: functional, human rhinovirus type 2
rhinovirus B6 = experiment: Tested for antirhinoviral activity against the rhinovirus serotype 6; assay type: functional; conditions: Rhinovirus B; outline: as §1
Human rhinovirus sp. = experiment: Mean of MIC's was determined for the five types of virus like HRV-2, HRV-1A,HRV-22,HRV-41 and HRV-50; assay type: functional
Outline: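 MIC measured by plaque reduction against HRV-2 first. The value is the mean of the MICs across these five serotypes.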

rhinovirus A2 [6] = experiment: Antirhinovirus activity was determined by the ability to inhibit the HRV-2( human rhinovirus type -2) virus by plaque reduction assay in vitro; IA is inactive; assay type: functional, organism-based; outline: as §2
rhinovirus A2 [7] = experiment: Antirhinovirus activity was determined by the ability to inhibit the HRV-2 (human rhinovirus type -2) virus by plaque reduction assay in vitro; assay type: functional; conditions: Rhinovirus A; outline: as §2

| Structure (SMILES) | MIC (Human rhinovirus 1A) [µM] | MIC (rhinovirus A2 [1]) [µM] | MIC (rhinovirus A2 [2]) [µM] | MIC (rhinovirus A21) [µM] | MIC (rhinovirus B86) [µM] | MIC80 [3] [µM] | MIC (rhinovirus A89) [µM] | MIC (rhinovirus A1B) [µM] | MIC (rhinovirus A22) [µM] | MIC (rhinovirus A15) [µM] | MIC (rhinovirus A67) [µM] | MIC (rhinovirus A25) [µM] | MIC (rhinovirus A41) [µM] | MIC (rhinovirus B14) [µM] | MIC (rhinovirus A50) [µM] | logP [4] | MIC (rhinovirus A30) [µM] | MTL (rhinovirus A2 [5]) [µM] | MIC (rhinovirus B6) [µM] | MIC (Human rhinovirus sp.) [µM] | further results |
| --- | --- | --- | --- | --- | --- | --- | --- | --- | --- | --- | --- | --- | --- | --- | --- | --- | --- | --- | --- | --- | --- |
| C=Cc1cc(C2=NCCO2)ccc1OCCCCCc1cc(C)no1 | 1.2 (≈ 0.409 µg/mL) | 0.2 (≈ 0.0681 µg/mL) | 0.2 (≈ 0.0681 µg/mL) | 0.09 (≈ 0.0306 µg/mL) | 1.6 (≈ 0.545 µg/mL) | 1.6 (≈ 0.545 µg/mL) | 0.1 (≈ 0.034 µg/mL) | 0.3 (≈ 0.102 µg/mL) | 0.5 (≈ 0.17 µg/mL) | 0.7 (≈ 0.238 µg/mL) | 0.4 (≈ 0.136 µg/mL) | 1.7 (≈ 0.579 µg/mL) | 1.3 (≈ 0.443 µg/mL) | 1.7 (≈ 0.579 µg/mL) | 1.2 (≈ 0.409 µg/mL) | 4.65 | 0.1 (≈ 0.034 µg/mL) | 18 | 2.4 (≈ 0.817 µg/mL) | 0.8 (≈ 0.272 µg/mL) |  |
| Cc1cc(CCCCCOc2ccc(C3=NCCO3)cc2C(F)F)on1 | 0.8 (≈ 0.292 µg/mL) | 0.06 (≈ 0.0219 µg/mL) | 0.05 (≈ 0.0182 µg/mL) | 0.05 (≈ 0.0182 µg/mL) | 1.7 (≈ 0.619 µg/mL) | 2 (≈ 0.729 µg/mL) | 0.02 (≈ 0.00729 µg/mL) | 0.08 (≈ 0.0292 µg/mL) | 0.05 (≈ 0.0182 µg/mL) | 0.2 (≈ 0.0729 µg/mL) | 0.2 (≈ 0.0729 µg/mL) | 0.9 (≈ 0.328 µg/mL) | 2 (≈ 0.729 µg/mL) | 2 (≈ 0.729 µg/mL) | 2 (≈ 0.729 µg/mL) | 4.59 | 0.09 (≈ 0.0328 µg/mL) | 17 | 0.3 (≈ 0.109 µg/mL) | 1 (≈ 0.364 µg/mL) |  |
| Cc1cc(CCCCCOc2ccc(C3=NCCO3)cc2C(=O)O)on1 |  |  |  |  |  |  |  |  |  |  |  |  |  |  |  |  |  |  |  |  | MIC (rhinovirus A2 [6]): inactive |
| Cc1cc(CCCCCOc2ccc(C3=NCCO3)cc2Br)on1 | 0.5 (≈ 0.197 µg/mL) |  | 0.05 (≈ 0.0197 µg/mL) | 0.01 (≈ 0.00393 µg/mL) | 1.4 (≈ 0.551 µg/mL) | 1.4 (≈ 0.551 µg/mL) | 0.02 (≈ 0.00787 µg/mL) | 0.1 (≈ 0.0393 µg/mL) | 0.05 (≈ 0.0197 µg/mL) | 0.2 (≈ 0.0787 µg/mL) | 0.2 (≈ 0.0787 µg/mL) | 1.8 (≈ 0.708 µg/mL) | 1.4 (≈ 0.551 µg/mL) | 2 (≈ 0.787 µg/mL) | 0.1 (≈ 0.0393 µg/mL) | 4.42 | 0.08 (≈ 0.0315 µg/mL) | 7.9 | 1.1 (≈ 0.433 µg/mL) | 0.4 (≈ 0.157 µg/mL) | MIC (rhinovirus A2 [7]): 0.04 µM (≈ 0.0157 µg/mL) |
| Cc1cc(CCCCCOc2ccc(C3=NCCO3)cc2N)on1 |  | 0.91 (≈ 0.3 µg/mL) |  |  |  |  |  |  |  |  |  |  |  |  |  | 2.83 |  | 19 |  | 7 (≈ 2.31 µg/mL) |  |
| Cc1cc(CCCCCOc2ccc(C3=NCCO3)cc2F)on1 |  | 0.4 (≈ 0.133 µg/mL) |  |  |  |  |  |  |  |  |  |  |  |  |  |  |  | 9.3 |  | > 9.3 |  |
| Cc1cc(CCCCCOc2ccc(C3=NCCO3)cc2C(F)(F)F)on1 | 0.4 (≈ 0.153 µg/mL) | 0.03 (≈ 0.0115 µg/mL) | 0.03 (≈ 0.0115 µg/mL) | 0.03 (≈ 0.0115 µg/mL) | 0.03 (≈ 0.0115 µg/mL) | 1.1 (≈ 0.421 µg/mL) | 0.2 (≈ 0.0765 µg/mL) | 0.04 (≈ 0.0153 µg/mL) | 0.07 (≈ 0.0268 µg/mL) | 0.2 (≈ 0.0765 µg/mL) | 0.2 (≈ 0.0765 µg/mL) | 0.2 (≈ 0.0765 µg/mL) | 0.2 (≈ 0.0765 µg/mL) | 3 (≈ 1.15 µg/mL) | 1.1 (≈ 0.421 µg/mL) | 4.38 | 0.3 (≈ 0.115 µg/mL) | 3.4 | 1.8 (≈ 0.688 µg/mL) | 0.4 (≈ 0.153 µg/mL) |  |
